# FN deposition inh – fibronectin deposition inhibition | AID 743247 | inhibition, % at 12.6 µM | AH1F fibroblasts, Alexa488-fibronectin deposition fluorescence, overnight | 350,000 compounds, 0.086% hits;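 active = mean inhibition across replicates of 30% or more, regardless of how many single replicates reach that level; inconclusive = mean under 30% yet at least half of replicates reach 30%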;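 also: positive control wells lacked labelled fibronectin entirely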
#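 Material – AH1F fibroblast monolayer, labelled fibronectin deposition · Reagent – labelled fibronectin 24 nM · Timing – 1 h adhesion, overnight exposure · Measured by – fluorescence at 485 nm excitation, 525 nm emission · Read-out – inhibition of fibronectin deposition signal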
# PDI inh – blocks human protein disulfide isomerase activity; P07237; PDI insulin aggregation turbidity, A650, 90 min; inhibition, % at 10 µM; 350,000 compounds, 0.052% hits;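 active = mean inhibition across replicates of 30% or more, whatever share of single replicates reach that level; inconclusive = mean inhibition below 30% while every single replicate reaches 30%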
# PvdQ inh – blocks Pseudomonas aeruginosa PvdQ acylase activity | purified PvdQ acylase, fluorescence plate reader | inhibition, % at 10 µM | 340,000 compounds, 0.063% hits | AID 488965; in the data active = inhibition above about 30%, passing the limit was not always enough; inconclusive = no clear call, values can overlap the other calls;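 also: 0% = vehicle neutral wells and 100% = reference inhibitor wells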
# rRNA inh HTS – selective bacterial rRNA inhibition in E. coli. E. coli WT GFP vs humanized-ribosome RFP mutants, fluorescence, 24 h; stronger effect = lower value; DMSO median 0, no signal -100. GFP signal change (wild-type ribosome), % (test concentration not listed). 350,000 compounds, 1.6% hits. AID 720706;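 active = significant combined selectivity score with lowered wild-type GFP, culture density cut under 30%, mutant RFP and density less affected; inactive = any of these conditions unmet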
# ERp5 inh – ERp5 (human) disulfide isomerase inhibition. Q15084. ERp5 insulin aggregation, absorbance 650 nm, 90 min. inhibition, % at 9.99 µM. 350,000 compounds, 0.05% hits. AID 651711;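 active = mean replicate inhibition above about 25%, with every replicate also reaching it, limit read from the data, passing the limit was not always enough; inconclusive = only one of those two criteria met; inactive = neither criterion met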
# Target sequence (Q15084 whole entry, looked up): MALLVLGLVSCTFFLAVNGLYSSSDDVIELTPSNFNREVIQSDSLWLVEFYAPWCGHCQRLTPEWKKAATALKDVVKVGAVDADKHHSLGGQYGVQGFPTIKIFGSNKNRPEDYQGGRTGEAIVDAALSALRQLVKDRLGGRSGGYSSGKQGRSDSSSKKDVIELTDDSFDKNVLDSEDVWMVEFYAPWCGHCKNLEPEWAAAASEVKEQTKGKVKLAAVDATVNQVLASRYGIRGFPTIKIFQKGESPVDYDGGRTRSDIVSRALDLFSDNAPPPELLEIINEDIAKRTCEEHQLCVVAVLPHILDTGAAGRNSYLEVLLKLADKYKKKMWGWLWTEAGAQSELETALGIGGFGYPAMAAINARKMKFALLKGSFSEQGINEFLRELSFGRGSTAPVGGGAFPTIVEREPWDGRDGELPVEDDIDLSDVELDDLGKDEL
# Env fusion inh – inhibitors of HIV Env-mediated cell fusion; HeLa-JRFL Env/CEM21 cell fusion, luciferase; inhibition, % at 12.3 µM; 360,000 compounds, 1.1% hits;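 active = mean replicate inhibition score of at least 50 and every replicate individually at or above 50; inconclusive = only one of the two criteria met; inactive = mean below 50 and not all replicates reaching 50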;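 also: 0% = plate neutral controls and 100% = maraviroc near 300 nM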
# The depositor's hits bear a star; ? = inconclusive; / = no result shown; [ ] = another dose, or the depositor's remark. A selection: hits, their analogues and other compounds. The true share with any hit is near 2.2%.
SMILES,FN deposition inh,PDI inh,PvdQ inh,rRNA inh HTS,ERp5 inh,Env fusion inh
N#Cc1c(NC(=O)/C=C/c2ccco2)sc2c1CCCC2,-59.5,-3.8,-8.2,-11.6,-2.7,-310.3
Cc1ccc(NC(=O)c2cccc(S(C)(=O)=O)c2)cc1,-1.0,6.5,0.4,8.1,25.5*,-25.3
Cc1noc(C)c1NC(=O)N(C)C[C@@H]1Oc2ccc(NC(=O)Nc3ccc(F)cc3)cc2CC(=O)N([C@@H](C)CO)C[C@H]1C,/,/,/,0.7,7.5,21.0[16.7 µM]
COc1ccc(C(C(=O)NC(C)(C)C)N(C[C@H]2CC[C@@H]([C@@H]3CC[C@H](CO)O3)O2)C(=O)c2ccccc2)cc1 (some centres not stated),-0.4,-4.0,-8.0,7.0,-1.8,62.3*
O=C(NC1CCCCC1)C(c1ccc(F)cc1)N(Cc1ccco1)C(=O)c1csnn1 (configuration not stated),-9.7,-4.1,6.3,2.8,0.1,63.2*
Cc1c(NC(=O)c2ccc([N+](=O)[O-])o2)cccc1-c1nc2ncccc2o1,2.8,4.1,-6.8,-23.6*,-3.7,-180.1
C=CCNC(=S)NNC(=O)c1ccc(OCCC)cc1,/,6.5,-1.4,/,/,/
COc1ccc(-c2[nH]ncc2CN2CCCC(C(=O)c3ccc(OC)cc3OC)C2)cc1 (configuration not stated),1.2,9.0,6.2,7.3,5.7,33.6
COc1ccc(-n2c(COc3ccccc3)nnc2SCc2ccc(C#N)cc2)cc1,/,3.8,-4.9,/,/,18.1
COc1cc(C(=O)C(=O)c2cc(OC)c(O)c(OC)c2)cc(OC)c1O,-3.8,2.0,-8.2,8.5,1.3,5.8
O=C(C1CCC(Cn2c(=S)[nH]c3ccccc3c2=O)CC1)N1CCN(c2ccccc2)CC1 (configuration not stated),/,0.7,-9.6,/,/,?
CNC(=O)C[C@H]1CC[C@H]2[C@H](COc3ccc(NC(=O)Nc4cc(C)cc(C)c4)cc3C(=O)N2C)O1,-29.8,/,/,1.4,/,0.9[16.7 µM]
O=C(Cn1cnc2ccccc21)c1ccc(Br)cc1,-25.0,-3.1,-11.1,-28.5*,1.2,-13.7
C[C@H](CO)N1C[C@H](C)[C@@H](CN(C)Cc2ccccc2)Oc2cc(C3=CCCC3)ccc2S1(=O)=O,/,/,/,1.1,0.5,55.4*[16.7 µM]
CCc1nc2c(OCc3ccc(C(F)(F)F)cc3)cccn2c1N(C)C(=O)c1ccc(C)cc1,2.1,7.3,/,0.8,-2.2,56.7*
Cc1cccc(COC[C@H](Cc2ccccc2)N2CCN(C(=O)c3cccc(C)c3)CCC2=O)c1,0.9,/,/,-39.2,-1.5,20.6
Cc1ccc(C)c(S(=O)(=O)NC2CCSC2=O)c1 (configuration not stated),-3.4,1.9,79.0*,11.8,7.5,3.5
O=[N+]([O-])c1c(C(Cl)Cl)nn(-c2ccccc2)c1N1CCCC1,/,-5.4,14.1,-43.4*,0.8,/
CS(=O)(=O)N1CCN(c2ccccc2NC(=O)C(c2ccccc2)c2ccccc2)CC1,/,2.1,-4.3,/,/,71.5*
CO[C@@H]1CN(C)C(=O)c2cc(NC(=O)Nc3cc(F)ccc3F)ccc2OC[C@@H](C)N(C(=O)c2ccccn2)C[C@H]1C,1.8,/,/,-0.4,-7.4,2.6[16.7 µM]
C[C@H]1CN([C@@H](C)CO)S(=O)(=O)c2ccc(C3=CCCC3)cc2O[C@H]1CN(C)S(=O)(=O)c1cn(C)cn1,1.3,/,/,3.5,1.0,-45.8[16.7 µM]
CS(=O)(=O)Nc1ccc2c(c1)[C@H]1C[C@@H](CC(=O)NCc3ccc(Cl)cc3)O[C@@H](CO)[C@H]1O2,-7.5,/,/,1.3,1.6,0.4[16.7 µM]
COc1ccc(S(=O)(=O)N(C)C[C@H]2Oc3ccc(NC(=O)Cn4cnnn4)cc3C(=O)N([C@@H](C)CO)C[C@@H]2C)cc1,7.9,/,/,-0.2,5.7,-57.2[16.7 µM]
CC1(C)C(=O)Nc2ccccc2N1C(=O)COC(=O)c1cc(Cl)cc(Cl)c1,-0.6,-5.5,1.0,-53.7,-0.3,/
C[C@H]1CCCCO[C@@H](CN(C)Cc2ccc(C(F)(F)F)cc2)[C@@H](C)CN([C@@H](C)CO)C(=O)c2cc(NC(=O)c3ccccc3)ccc2O1,/,/,/,-1.7,1.2,68.9*[16.7 µM]
SMILES,FN deposition inh,PDI inh,PvdQ inh,rRNA inh HTS,ERp5 inh,Env fusion inh
CCCC(=O)N1CC2(C1)CN(C(=O)C1CCC1)[C@H](CO)c1[nH]c3cc(OC)ccc3c12,/,/,/,0.2,7.4,/
O=C(Nc1ccc(C(=O)OC[C@@H]2CCCN3CCCC[C@H]23)cc1)c1cccc(Br)c1,2.3,0.3,-28.1,-44.0*,-2.2,/
COc1cc(-c2nnc(SCC(=O)c3ccccc3)o2)cc(OC)c1OC,/,6.1,1.2,-24.6*,-2.9,/
C=CCn1c(SCC(=O)O)nc2sc(CC)cc2c1=O,6.2,13.5,-13.2,3.2,-10.3,-7.9
c1ccc(-c2csc3ncnc(NCCN4CCOCC4)c23)cc1,10.1,-7.2,-0.4,/,/,78.4*
CCn1nc(Cc2cccc3ccccc23)c(C#N)c1N,4.5,-1.9,-6.7,-27.1*,0.9,15.1
COc1ccc2cc(C=NS(=O)(=O)c3ccc(C)cc3)n(C)c2c1,3.2,-3.9,7.6,/,/,58.6*
CCOC(=O)CSc1n[nH]c(=S)s1,-3.1,3.5,20.9,0.0,0.8,-1.0
O=C1OCCC1Sc1nnc(-c2ccc(Cl)cc2Cl)o1 (configuration not stated),2.9,10.0,-16.2,1.2,-12.2,58.7*
C[C@@H]1CN([C@@H](C)CO)C(=O)c2cc(NC(=O)c3ccncc3)ccc2O[C@H]1CN(C)Cc1ccncc1,/,/,/,1.9,6.6,66.7*[16.7 µM]
Cc1ccccc1-c1ccc2c(c1)O[C@@H](CN(C)C(=O)C1CC1)[C@H](C)CN([C@@H](C)CO)S2(=O)=O,0.5,/,/,-8.4,1.5,-46.2[16.7 µM]
COc1ccc(S(=O)(=O)Nc2ccc3c(c2)CC(=O)N([C@@H](C)CO)C[C@H](C)[C@H](CN(C)S(=O)(=O)c2ccc(OC)cc2)O3)cc1,/,/,/,0.0,0.3,-16.3[16.7 µM]
Cc1ccccc1S(=O)(=O)NCC[C@@H]1CC[C@@H](NC(=O)C2CCCCC2)[C@@H](CO)O1,3.3,/,/,-3.9,-5.6,-5.3[16.7 µM]
Cc1ccc(-c2cn(-c3ccccc3)c(SCC(N)=O)n2)cc1C,-8.5,15.8,-7.4,/,/,-2.5
O=C(C1CCCCC1)N1C[C@@H]2[C@H](c3ccccc31)[C@H](CO)N2Cc1ccccc1Cl,/,/,/,-49.1,0.4,/

# Screening data as filed in PubChem BioAssay.
